≈ marks a conversion by molar mass, not a printed value.
Legend:
U-251 = test: Cytotoxicity against human U251 cells after 72 hrs by SRB assay; assay type: functional; conditions: U-251, 72 h
SK-OV-3 = test: Cytotoxicity against human SKOV3 cells after 72 hrs by SRB assay; assay type: functional; conditions: SK-OV-3, 72 h
OVCAR-5 = test: Cytotoxicity against human OVCAR5 cells after 72 hrs by SRB assay; assay type: functional; conditions: OVCAR-5, 72 h
OVCAR-3 = test: Cytotoxicity against human OVCAR3 cells after 72 hrs by SRB assay; assay type: functional; conditions: OVCAR-3, 72 h
NCI-H522 = test: Cytotoxicity against human NCI-H522 cells after 72 hrs by SRB assay; assay type: functional; conditions: NCI-H522, 72 h
[1] = Cytotoxicity against human MKN1 cells after 72 hrs by SRB assay; assay type: functional; conditions: MKN-1, 72 h
SNB-75 = test: Cytotoxicity against human SNB75 cells after 72 hrs by SRB assay; assay type: functional; conditions: SNB-75, 72 h
[2] = Cytotoxicity against human RXF631L cells after 72 hrs by SRB assay; assay type: functional; conditions: RXF 631, 72 h
LOX IMVI = test: Cytotoxicity against human LOXIMVI cells after 72 hrs by SRB assay; assay type: functional
SF-539 = test: Cytotoxicity against human SF539 cells after 72 hrs by SRB assay; assay type: functional; conditions: SF-539, 72 h
KM12 = test: Cytotoxicity against human KM12 cells after 72 hrs by SRB assay; assay type: functional; conditions: KM12, 72 h
DMS-114 = test: Cytotoxicity against human DMS114 cells after 72 hrs by SRB assay; assay type: functional; conditions: DMS-114, 72 h
BALB/3T3 = test: Cytotoxicity against mouse BALB/3T3 cells after 72 hrs by SRB assay; assay type: cell-based; conditions: BALB/3T3, 72 h
How it was run: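 Adherent cells grown at 37 °C and 5% CO2. A549 and HCT116 were in RPMI 1640/OptiMEM (50:50) with 5% FBS; BALB/3T3 in Dulbecco medium with 10% FBS and pyruvate. Seeded at 1×10^4/well 24 h before dosing, then 72 h at 10–0.01 µg/mL final. Fixed with cold 50% TCA, stained with 0.4% SRB, dye extracted in 10 mM Tris, read at 540 nm.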

L6 = test: Cytotoxicity against rat L6 cells after 70 hrs by alamar blue assay; conditions: L6, 70 h
Plasmodium falciparum = test: Antimalarial activity against erythrocytic stage of Plasmodium falciparum NF54 infected in RBC after 48 hrs by [3H]-hypoxanthine incorporation assay; assay type: functional, organism-based
[3] = read-out: LC50 (the source's name)
[4] = read-out: pLC50 (the source's name) (converted)

Question: Which results are given for `COc1ccc(C2O[C@]34CC(c5cccc(OC)c5)OC(=O)C3=C[C@@]2(C)OO4)cc1` (some centres undefined)?
Answer: TGI (U-251): 33 µM; GI50 (U-251; read-out: GI50): 16 µM; CC50 (U-251; [3]): 68 µM; TGI (SK-OV-3): 33 µM; GI50 (SK-OV-3; read-out: GI50): 1.9 µM; CC50 (SK-OV-3; [3]): 58 µM; TGI (OVCAR-5): 7.4 µM; GI50 (OVCAR-5; read-out: GI50): 2.8 µM; CC50 (OVCAR-5; [3]): 27 µM; TGI (OVCAR-3): 5.1 µM; GI50 (OVCAR-3; read-out: GI50): 2.4 µM; CC50 (OVCAR-3; [3]): 13 µM; TGI (NCI-H522): 5 µM; GI50 (NCI-H522; read-out: GI50): 2 µM; CC50 (NCI-H522; [3]): 22 µM; TGI [1]: 4.4 µM; GI50 ([1]; read-out: GI50): 2.1 µM; CC50 [1, 3]: 9.1 µM; TGI (SNB-75): 28 µM; GI50 (SNB-75; read-out: GI50): 12 µM; CC50 (SNB-75; [3]): 64 µM; TGI [2]: 31 µM; GI50 ([2]; read-out: GI50): 17 µM; CC50 [2, 3]: 59 µM; TGI (LOX IMVI): 9 µM; GI50 (LOX IMVI; read-out: GI50): 1 µM; CC50 (LOX IMVI; [3]): 7.5 µM; TGI (SF-539): 5.4 µM; GI50 (SF-539; read-out: GI50): 2.8 µM; CC50 (SF-539; [3]): 14 µM; TGI (KM12): 39 µM; GI50 (KM12; read-out: GI50): 18 µM; CC50 (KM12; [3]): 85 µM; TGI (DMS-114): 20 µM; GI50 (DMS-114; read-out: GI50): 4.4 µM; CC50 (DMS-114; [3]): 95 µM

Question: For `COc1ccc(C2O[C@]34CC(c5cccc(Cl)c5)OC(=O)C3=C[C@@]2(C)OO4)cc1` (some centres undefined), which TGI (U-251) is on record?
Answer: Its TGI is 36 µM.

Question: What about the GI50 (U-251; read-out: GI50) of the same molecule?
Answer: The GI50 was 18 µM.

Question: What about the CC50 (U-251; [3]) of the same molecule?
Answer: Its CC50 is 73 µM.

Question: And the GI50 (U-251; read-out: pGI50 (converted))?
Answer: The GI50 was 15.8 µM.

Question: What about the CC50 (U-251; [4]) of the same molecule?
Answer: The CC50 was 69.2 µM.

Question: And the TGI (SK-OV-3)?
Answer: The TGI was 29 µM.

Question: And the GI50 (SK-OV-3; read-out: GI50)?
Answer: Its GI50 is 16 µM.

Question: And the CC50 (SK-OV-3; [3])?
Answer: Its CC50 is 54 µM.

Question: And the GI50 (SK-OV-3; read-out: pGI50 (converted))?
Answer: Its GI50 is 19.1 µM.

Question: What about the CC50 (SK-OV-3; [4]) of the same molecule?
Answer: Its CC50 is 58.9 µM.

Question: And the TGI (OVCAR-5)?
Answer: Its TGI is 17 µM.

Question: And the GI50 (OVCAR-5; read-out: GI50)?
Answer: The GI50 was 5.3 µM.

Question: What about the CC50 (OVCAR-5; [3]) of the same molecule?
Answer: Its CC50 is 42 µM.

Question: And the GI50 (OVCAR-5; read-out: pGI50 (converted))?
Answer: The GI50 was 2.75 µM.

Question: And the CC50 (OVCAR-5; [4])?
Answer: Its CC50 is 26.3 µM.

Question: What about the TGI (OVCAR-3) of the same molecule?
Answer: Its TGI is 10 µM.

Question: What about the GI50 (OVCAR-3; read-out: GI50) of the same molecule?
Answer: The GI50 was 3.4 µM.

Question: And the CC50 (OVCAR-3; [3])?
Answer: Its CC50 is 42 µM.

Question: And the GI50 (OVCAR-3; read-out: pGI50 (converted))?
Answer: The GI50 was 2.45 µM.

Question: What about the CC50 (OVCAR-3; [4]) of the same molecule?
Answer: Its CC50 is 12.6 µM.

Question: What about the IC50 (BALB/3T3) of the same molecule?
Answer: Its IC50 is 8.97 µM.

Question: What about the TGI (NCI-H522) of the same molecule?
Answer: The TGI was 8.6 µM.

Question: What about the GI50 (NCI-H522; read-out: GI50) of the same molecule?
Answer: Its GI50 is 2.7 µM.

Question: What about the CC50 (NCI-H522; [3]) of the same molecule?
Answer: The CC50 was 100 µM.

Question: And the GI50 (NCI-H522; read-out: pGI50 (converted))?
Answer: The GI50 was 2 µM.

Question: What about the CC50 (NCI-H522; [4]) of the same molecule?
Answer: Its CC50 is 22.4 µM.

Question: What about the TGI [1] of the same molecule?
Answer: The TGI was 17 µM.

Question: And the GI50 ([1]; read-out: GI50)?
Answer: The GI50 was 4.5 µM.

Question: And the CC50 [1, 3]?
Answer: The CC50 was 49 µM.

Question: And the GI50 ([1]; read-out: pGI50 (converted))?
Answer: The GI50 was 2.09 µM.

Question: And the CC50 [1, 4]?
Answer: The CC50 was 9.12 µM.

Question: And the TGI (SNB-75)?
Answer: Its TGI is 28 µM.

Question: And the GI50 (SNB-75; read-out: GI50)?
Answer: The GI50 was 12 µM.

Question: And the CC50 (SNB-75; [3])?
Answer: Its CC50 is 67 µM.

Question: And the GI50 (SNB-75; read-out: pGI50 (converted))?
Answer: The GI50 was 12.3 µM.

Question: And the CC50 (SNB-75; [4])?
Answer: Its CC50 is 63.1 µM.

Question: What about the TGI [2] of the same molecule?
Answer: The TGI was 30 µM.

Question: What about the GI50 ([2]; read-out: GI50) of the same molecule?
Answer: Its GI50 is 16 µM.

Question: And the CC50 [2, 3]?
Answer: The CC50 was 56 µM.

Question: What about the GI50 ([2]; read-out: pGI50 (converted)) of the same molecule?
Answer: Its GI50 is 16.6 µM.

Question: And the CC50 [2, 4]?
Answer: Its CC50 is 58.9 µM.

Question: And the TGI (LOX IMVI)?
Answer: Its TGI is 12 µM.

Question: What about the GI50 (LOX IMVI; read-out: GI50) of the same molecule?
Answer: Its GI50 is 3.1 µM.

Question: What about the CC50 (LOX IMVI; [3]) of the same molecule?
Answer: The CC50 was 60 µM.

Question: And the GI50 (LOX IMVI; read-out: pGI50 (converted))?
Answer: Its GI50 is 2.04 µM.

Question: What about the CC50 (LOX IMVI; [4]) of the same molecule?
Answer: The CC50 was 7.59 µM.

Question: What about the TGI (SF-539) of the same molecule?
Answer: Its TGI is 23 µM.

Question: What about the GI50 (SF-539; read-out: GI50) of the same molecule?
Answer: Its GI50 is 8.4 µM.

Question: And the CC50 (SF-539; [3])?
Answer: Its CC50 is 55 µM.

Question: What about the GI50 (SF-539; read-out: pGI50 (converted)) of the same molecule?
Answer: Its GI50 is 2.75 µM.

Question: And the CC50 (SF-539; [4])?
Answer: The CC50 was 13.5 µM.

Question: And the TGI (KM12)?
Answer: The TGI was 51 µM.

Question: What about the GI50 (KM12; read-out: GI50) of the same molecule?
Answer: The GI50 was 25 µM.

Question: What about the CC50 (KM12; [3]) of the same molecule?
Answer: Its CC50 is 100 µM.

Question: What about the GI50 (KM12; read-out: pGI50 (converted)) of the same molecule?
Answer: The GI50 was 17.8 µM.

Question: What about the CC50 (KM12; [4]) of the same molecule?
Answer: The CC50 was 85.1 µM.

Question: What about the TGI (DMS-114) of the same molecule?
Answer: The TGI was 36 µM.

Question: And the GI50 (DMS-114; read-out: GI50)?
Answer: Its GI50 is 14 µM.

Question: And the CC50 (DMS-114; [3])?
Answer: The CC50 was 92 µM.

Question: And the GI50 (DMS-114; read-out: pGI50 (converted))?
Answer: Its GI50 is 4.47 µM.

Question: And the CC50 (DMS-114; [4])?
Answer: The CC50 was 95.5 µM.

Question: What about the IC50 (L6) of the same molecule?
Answer: The IC50 was 0.46 µg/mL (≈ 1.11 µM).

Question: And the IC50 (Plasmodium falciparum)?
Answer: The IC50 was 1.38 µg/mL (≈ 3.33 µM).

Source: ChEMBL document CHEMBL2434891, “Design, synthesis, and in vitro cancer cell growth inhibition evaluation and antimalarial testing of trioxanes installed in cyclic 2-enoate substructures” (Eur J Med Chem, 2013)
